How the values were obtained:
Schistosoma japonicum [1] = experiment: Antischistosomal activity against adult Schistosoma japonicum assessed as vitality reduction at 100 uM after 72 hrs (reference value: 0%); format: functional
Schistosoma japonicum [2] = experiment: Antischistosomal activity against adult Schistosoma japonicum assessed as vitality reduction at 50 uM after 72 hrs (reference value: 0%); format: functional
Schistosoma japonicum [3] = experiment: Antischistosomal activity against adult Schistosoma japonicum assessed as worm survival at 100 uM after 72 hrs (reference value: 100%); format: functional
Method in brief: (§1)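 Five adult male S. japonicum worms recovered 6 weeks post-infection from female ICR Kunming mice, in duplicate dishes of bicarbonate-buffered DMEM with 20% newborn calf serum, penicillin, streptomycin and amphotericin B. Compound diluted from DMSO stock; DMSO control. Kept at 37 °C, 5% CO2, observed daily by stereomicroscope. Survival% = surviving/total worms × 100.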

Schistosoma japonicum [4] = experiment: Antischistosomal activity against juvenile Schistosoma japonicum assessed as vitality reduction at 50 uM after 72 hrs (reference value: 0%); format: functional
Schistosoma japonicum [5] = experiment: Antischistosomal activity against adult Schistosoma japonicum assessed as vitality reduction at 100 uM after 48 hrs (reference value: 0%); format: functional
Schistosoma japonicum [6] = experiment: Antischistosomal activity against adult Schistosoma japonicum assessed as worm survival at 50 uM after 24 hrs (reference value: 100%); format: functional; method in brief: as §1
Schistosoma japonicum [7] = experiment: Antischistosomal activity against adult Schistosoma japonicum assessed as vitality reduction at 50 uM after 48 hrs (reference value: 0%); format: functional
Schistosoma japonicum [8] = experiment: Antischistosomal activity against juvenile Schistosoma japonicum infected in ICR Kunming mouse assessed as worm reduction at 200 mg/kg, po for 5 days beginning on day 14 after infection (reference value: 0%)
Schistosoma japonicum [9] = experiment: Antischistosomal activity against juvenile Schistosoma japonicum assessed as worm survival at 50 uM after 24 hrs (reference value: 100%); format: functional
Method in brief: (§2)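 Nine juvenile S. japonicum worms recovered 17 days post-infection from female ICR Kunming mice, in duplicate dishes of bicarbonate-buffered DMEM with 20% newborn calf serum plus penicillin, streptomycin and amphotericin B. Compound diluted from DMSO stock. Held at 37 °C, 5% CO2, with daily stereomicroscope scoring. Survival% = surviving/total worms × 100.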

Schistosoma japonicum [10] = experiment: Antischistosomal activity against juvenile Schistosoma japonicum assessed as worm survival at 50 uM after 72 hrs (reference value: 100%); format: functional; method in brief: as §2
Schistosoma japonicum [11] = experiment: Antischistosomal activity against adult Schistosoma japonicum assessed as worm survival at 50 uM after 72 hrs (reference value: 100%); format: functional; method in brief: as §1
Schistosoma japonicum [12] = experiment: Antischistosomal activity against juvenile Schistosoma japonicum assessed as vitality reduction at 50 uM after 24 hrs (reference value: 0%); format: functional
Schistosoma japonicum [13] = experiment: Antischistosomal activity against adult Schistosoma japonicum assessed as worm survival at 100 uM after 24 hrs (reference value: 100%); format: functional; method in brief: as §1
Schistosoma japonicum [14] = experiment: Antischistosomal activity against adult Schistosoma japonicum assessed as vitality reduction at 50 uM after 24 hrs (reference value: 0%); format: functional
Schistosoma japonicum [15] = experiment: Antischistosomal activity against juvenile Schistosoma japonicum assessed as vitality reduction at 50 uM after 48 hrs (reference value: 0%); format: functional
Schistosoma japonicum [16] = experiment: Antischistosomal activity against adult Schistosoma japonicum assessed as vitality reduction at 100 uM after 24 hrs (reference value: 0%); format: functional
Schistosoma japonicum [17] = experiment: Antischistosomal activity against juvenile Schistosoma japonicum assessed as worm survival at 50 uM after 48 hrs (reference value: 100%); format: functional; method in brief: as §2
Schistosoma japonicum [18] = experiment: Antischistosomal activity against adult Schistosoma japonicum assessed as worm survival at 50 uM after 48 hrs (reference value: 100%); format: functional; method in brief: as §1
Schistosoma japonicum [19] = experiment: Antischistosomal activity against adult Schistosoma japonicum assessed as worm survival at 100 uM after 48 hrs (reference value: 100%); format: functional; method in brief: as §1
Schistosoma japonicum [20] = experiment: Antischistosomal activity against adult Schistosoma japonicum assessed as worm survival at 80 uM after 24 hrs (reference value: 100%); format: functional; method in brief: as §1
Schistosoma japonicum [21] = experiment: Antischistosomal activity against adult Schistosoma japonicum assessed as worm survival at 80 uM after 72 hrs (reference value: 100%); format: functional; method in brief: as §1
Schistosoma japonicum [22] = experiment: Antischistosomal activity against adult Schistosoma japonicum assessed as vitality reduction at 80 uM after 72 hrs (reference value: 0%); format: functional
Schistosoma japonicum [23] = experiment: Antischistosomal activity against adult Schistosoma japonicum assessed as vitality reduction at 80 uM after 24 hrs (reference value: 0%); format: functional
Schistosoma japonicum [24] = experiment: Antischistosomal activity against adult Schistosoma japonicum assessed as vitality reduction at 80 uM after 48 hrs (reference value: 0%); format: functional
Schistosoma japonicum [25] = experiment: Antischistosomal activity against adult Schistosoma japonicum assessed as worm survival at 80 uM after 48 hrs (reference value: 100%); format: functional; method in brief: as §1

SMILES	inhibition at 100 µM (Schistosoma japonicum [1]) [%]	inhibition at 50 µM (Schistosoma japonicum [2]) [%]	survival at 100 µM (Schistosoma japonicum [3]) [%]	inhibition at 50 µM (Schistosoma japonicum [4]) [%]	inhibition at 100 µM (Schistosoma japonicum [5]) [%]	survival at 50 µM (Schistosoma japonicum [6]) [%]	inhibition at 50 µM (Schistosoma japonicum [7]) [%]	inhibition in vivo at 200 mg/kg (Schistosoma japonicum [8]) [%]	survival at 50 µM (Schistosoma japonicum [9]) [%]	survival at 50 µM (Schistosoma japonicum [10]) [%]	survival at 50 µM (Schistosoma japonicum [11]) [%]	inhibition at 50 µM (Schistosoma japonicum [12]) [%]	survival at 100 µM (Schistosoma japonicum [13]) [%]	inhibition at 50 µM (Schistosoma japonicum [14]) [%]	inhibition at 50 µM (Schistosoma japonicum [15]) [%]	inhibition at 100 µM (Schistosoma japonicum [16]) [%]	survival at 50 µM (Schistosoma japonicum [17]) [%]	survival at 50 µM (Schistosoma japonicum [18]) [%]	survival at 100 µM (Schistosoma japonicum [19]) [%]	other results
O=C1CCC(C(=O)N2CC(=O)N3CCc4ccccc4[C@@H]3C2)C1 (stereo not given in full)	11.1	6.7	100	50.6	11.1	100	0	44.1	100	88.3	100	38.3	100	15.5	38.3	13.3	100	100	100	
O=C1CC(C(=O)N2CC(=O)N3CCc4ccccc4[C@@H]3C2)C1	22.7	15.3	100	38.3	22	100	15.5	41	100	100	100	32.1	100	17.8	37	24.5	100	100	100	
O=C1CC(C(=O)N2CC(=O)N3CCc4ccccc4[C@H]3C2)C1	8.9	0	100	34.6	8.7	100	0	19	88.3	88.3	100	30.9	100	4.5	30.9	6.7	88.3	100	100	
O=C1CCC(C(=O)N2CC(=O)N3CCc4ccccc4[C@H]3C2)C1 (stereo not given in full)	15.3	0	100	53.1	15.5	100	0	24.6	100	85	100	45.7	100	4.5	45.7	16	100	100	100	
O=C1CCC(C(=O)N2CC(=O)N3CCc4ccccc4[C@@H]3C2)CC1	77.8	55.5	60	66.7	82.2	60	60	60	51.6	44.1	100	60.5	40	73.3	64.2	86.7	48.3	80	60	survival at 80 µM (Schistosoma japonicum [20]): 60%; survival at 80 µM (Schistosoma japonicum [21]): 100%; inhibition at 80 µM (Schistosoma japonicum [22]): 60%; inhibition at 80 µM (Schistosoma japonicum [23]): 82%; inhibition at 80 µM (Schistosoma japonicum [24]): 69.3%; survival at 80 µM (Schistosoma japonicum [25]): 100%
O=C1CCC(C(=O)N2CC(=O)N3CCc4ccccc4[C@H]3C2)CC1	15.5	0	100	29.6	15.3	100	0	18	88.3	88.3	100	29.6	100	0	29.6	8.7	88.3	100	100	
O=C1CC(C(=O)N2CC(=O)N3CCc4ccccc4C3C2)C1 (racemic)	10	0	100	37	10	100	0	7.7	82.5	82.5	100	35.8	100	13.3	35.8	6.7	82.5	100	100	
O=C(C1CCCCC1)N1CC(=O)N2CCc3ccccc3C2C1 (stereo not given) [PRAZIQUANTEL]								19.9												

— ChEMBL document CHEMBL3352386, “Development of chiral praziquantel analogues as potential drug candidates with activity to juvenile Schistosoma japonicum” (2014)
